Fewer inactive variants are shown than the library holds.
B1: tRNA (parent)
chain: GUUCCGUUGGCGUAAUGGUAACGCGUCUCCCUCCUAAGGAGAAGACUGCGGGUUCGAGUCCCGUACGGAACG

Variants of: B1
Test: yeast fitness relative to wild type (ratio to wild type); higher = fitter; tRNA-Arg(CCU), competitive growth, 37 C, YPD
How it was run: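 Start and end populations of a pooled competition were compared by 100-nucleotide paired-end sequencing of gene amplicons. The Saccharomyces cerevisiae strains carried tRNA-Arg(CCU) gene variants at the native genomic locus, synthesised with a 3% per-site mutation rate at 69 sites, and competed in YPD at 37°C for 24 hours in six parallel replicates. Darwinian fitness relative to wild type was based on the change in genotype frequencies. Genotypes required ≥ 100 starting reads, and estimates < 0.5 were set to 0.5.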

G6A C24U U26G C34A C46G G56A C66U and G6C A21G C55A C61A cannot be ordered by yeast fitness: at most 0.5 for the first, at most 0.5 for the second.

Compared with G6A C34A A40U, G6A G9C A42U A43U A65G G68A A70C is higher in yeast fitness: 0.556 for the first, 0.663 for the second.

Going from G6A U19C to G6A U19A, the yeast fitness falls from 0.99 to 0.973.

G6A C22G C60A C62U and G6A G10C A20G C22U G38C U53C C61G cannot be ordered by yeast fitness: at most 0.5 for the first, at most 0.5 for the second.

First: G6A C11U C62A A65U C66U
Second: G6C A21G C30G A37U
The yeast fitness of the first is lower: at most 0.5 for the first, 0.566 for the second.

Going from G6A A57C A65C to G6A C31G G50A, the yeast fitness rises from 0.541 to 0.61.

Going from G6C A14G C49G G50A to G6A G17A U19G A69U, the yeast fitness rises from at most 0.5 to 0.595.

G6A C22A G23A C33U C34G G68C and G6A C27U C29A G58C C66U cannot be ordered by yeast fitness: at most 0.5 for the first, at most 0.5 for the second.

G6A C27G C34G A65C and G6A C24U A37U A40U cannot be ordered by yeast fitness: at most 0.5 for the first, at most 0.5 for the second.

G6A C11A U32A C34G G58A and G6A C33A U35A G68C cannot be ordered by yeast fitness: at most 0.5 for the first, at most 0.5 for the second.

Going from G6A C27G to G6A U7G G25C U53A A69C, the yeast fitness falls from 0.758 to at most 0.5.

Compared with G6A G41A C60G A65G, G6A G48C C49U is higher in yeast fitness: 0.618 for the first, 0.652 for the second.

G6A C27U C29A and G6A G9C C11G C34U A57U cannot be ordered by yeast fitness: at most 0.5 for the first, at most 0.5 for the second.

Compared with G6A C61A G67A, G6A A57U G68U A70G is lower in yeast fitness: 0.547 for the first, at most 0.5 for the second.

First: G6A G50A G58A
Second: G6A U8C G18C A21C C33A
The yeast fitness of the first is higher: 0.698 for the first, at most 0.5 for the second.

G6A U26A C61A and G6A U16G A21G A40G A42U G67C cannot be ordered by yeast fitness: at most 0.5 for the first, at most 0.5 for the second.

G6A U13A U19C A40U G67A and G6A G10A C30U C60G cannot be ordered by yeast fitness: at most 0.5 for the first, at most 0.5 for the second.

Compared with G6A U28C C61U, G6A U8C A69C is higher in yeast fitness: 0.628 for the first, 0.678 for the second.

G6A C34G C62U G68C and G6A G18C C30G C34A A37C C61U A65U cannot be ordered by yeast fitness: at most 0.5 for the first, at most 0.5 for the second.

First: G6A G10C C30A U32C A69U
Second: G6A C22U A40G A43U C46G C49G C62U
The yeast fitness of the first is higher: 0.586 for the first, at most 0.5 for the second.

Compared with G6A G18C C61G, G6A U8G U13A C30U G39C C55G is lower in yeast fitness: 0.563 for the first, at most 0.5 for the second.

G6A U54C C60G and G6A C11A A40G G56C A65C G67A cannot be ordered by yeast fitness: at most 0.5 for the first, at most 0.5 for the second.

Compared with G6A C31U G51A, G6A C11A C66U is lower in yeast fitness: 0.599 for the first, 0.592 for the second.

First: G6A C34G A37G G67U
Second: G6A U13C
The yeast fitness of the first is lower: at most 0.5 for the first, 0.937 for the second.

Compared with G6A U13A, G6A C11U U13C A43G G67A is lower in yeast fitness: 0.848 for the first, 0.58 for the second.

G6A C11U C33U U64C A70C and G6A C27G C31G G50A A70U cannot be ordered by yeast fitness: at most 0.5 for the first, at most 0.5 for the second.

G6A C55U G58A G67A and G6C A14C U54C cannot be ordered by yeast fitness: at most 0.5 for the first, at most 0.5 for the second.

G6A G38A C61A and G6A C22U A37G G68A A69G cannot be ordered by yeast fitness: at most 0.5 for the first, at most 0.5 for the second.

Compared with G6A G17A C24G C27G G67A, G6A C11A A14C U19C U32A A42C is higher in yeast fitness: at most 0.5 for the first, 0.664 for the second.

G6C A21G C24G C31A G44A and G6A C11A U16C U32G C49G C55A cannot be ordered by yeast fitness: at most 0.5 for the first, at most 0.5 for the second.

First: G6A C11U C34G
Second: G6A G17A C27U C31G C66G
The yeast fitness of the first is higher: 0.567 for the first, at most 0.5 for the second.

G6A C29A C31G G67A and G6A C11A C22G cannot be ordered by yeast fitness: at most 0.5 for the first, at most 0.5 for the second.

First: G6A C11A A40G G56C
Second: G6A C66U
The yeast fitness of the first is lower: at most 0.5 for the first, 1.03 for the second.

G6A U7A C60G and G6A C22U A42C U54A cannot be ordered by yeast fitness: at most 0.5 for the first, at most 0.5 for the second.

G6A C34U G39C and G6A U54C A57U G58A A65U cannot be ordered by yeast fitness: at most 0.5 for the first, at most 0.5 for the second.

First: G6A G12A C22U A42C
Second: G6A G10A A43G U47G
The yeast fitness of the first is lower: at most 0.5 for the first, 0.761 for the second.

Compared with G6A G39C U54C, G6A C11U C55U is higher in yeast fitness: at most 0.5 for the first, 0.814 for the second.

First: G6A U8A C22G U47A A70C
Second: G6A C27A C30U G41C A43U C49A
The yeast fitness of the first is lower: at most 0.5 for the first, 0.52 for the second.

G6A U19C C30G A69C and G6A U26C C29A cannot be ordered by yeast fitness: at most 0.5 for the first, at most 0.5 for the second.

Going from G6A G44C A69U to G6A G9C C46G, the yeast fitness falls from 0.586 to 0.561.

G6A C11G A45U A57G A70G and G6A G23C C29G A43U G50A A65C cannot be ordered by yeast fitness: at most 0.5 for the first, at most 0.5 for the second.

Compared with G6A U54C, G6A U54A is lower in yeast fitness: 0.948 for the first, 0.674 for the second.
